Experimental data pooled from the literature.
Lines come from different studies, so protocols differ.
Target: Serine/threonine-protein kinase 33 (STK33, Homo sapiens, UniProt Q9BYT3)

With `CCCCN(CCCC)C(=O)CN1C[C@H](c2cc(OC)c3c(c2)OCO3)[C@@H](C(=O)O)[C@@H]1CC(C)(C)CCC` the remaining binding was 100% (cell-free assay, competition with immobilised ligand; 1 µM).
`CC(C)(O)[C@H]1CC[C@H](Nc2ccc3ncc(-c4cccc(C(F)(F)F)c4)n3n2)CC1` gave a remaining activity of 40.5% (enzyme activity, inhibitor; 1 µM).
`Cn1cnc(Br)c1C1=CN(c2ncnc3[nH]cnc23)CCS1` has an inhibition of 78.4% (enzyme activity, inhibitor, radiometric; 2 µM).
For `COc1cc(Cl)c(C(=O)N[C@@H](CN[C@H]2CC[C@@H](N)CC2)Cc2ccc(C#N)cc2)cc1-c1ccc(CN[C@H](C)c2ccc(C)cc2)o1`, the remaining activity was 99% (enzyme activity, inhibitor; 1 µM).
With `Cn1cc(Cl)c2c(Oc3c(F)cc(Nc4cc(Cl)nc(N)n4)cc3F)ccnc21` the remaining binding was 100% (cell-free assay, competition with immobilised ligand; 0.1 µM).
The remaining activity of `COc1cc(Nc2cnc(C#N)c(O[C@H](C)CN(C)C)n2)ncc1-c1cnn(C)c1` is reported as 59% (enzyme activity, inhibitor, radiometric; 1 µM).
For `CCCOc1ccc(OC)c(F)c1C(=O)c1ccc(C(=O)N[C@@H]2CNC[C@H]2NC(=O)c2ccc3[nH]ncc3c2)cc1`, the remaining activity was 7% (enzyme activity, inhibitor; 10 µM).
`Cn1cncc1C1=CN(c2ncnc3[nH]cnc23)CCS1` has an inhibition of 80.5% (enzyme activity, inhibitor, radiometric; 2 µM).
`Cc1ccc(Nc2nccc(N(C)c3ccc4c(C)n(C)nc4c3)n2)cc1S(N)(=O)=O` gave an inhibition of 34% (enzyme activity, inhibitor; 10 µM).
For `FC(F)(F)Oc1cccc(-c2cnc3ccc(-c4ccncc4)nn23)c1`, the activity vs control was 100% (enzyme activity, inhibitor, radiometric; 5 µM).
With `CC(C)c1ccc(NC(=O)c2cccs2)c(-c2nc3ccccc3[nH]c2=O)c1` the activity vs control was 39% (enzyme activity, inhibitor; 1 µM).
`CCN(CC)c1ccc(C2=NNC(=O)CC2C)cc1[N+](=O)[O-]` (stereo not shown) has a remaining activity of 102% (enzyme activity, inhibitor; 10 µM).
`O=C(Nc1cnn(-c2csc(C(=O)NC3COC3)c2)c1)Nc1ccccc1Cl` has a remaining activity of 99.3% (enzyme activity, inhibitor; 5 µM).
With `COc1cc(-c2cn(C3CCc4ccccc4N(CC(F)(F)F)C3=O)nn2)ccc1-n1ccc(C)n1` (stereo not shown) the remaining binding was 100% (cell-free assay, competition with immobilised ligand; 1 µM).
`Cc1ccc(NC(=O)c2ccc(C)c(C(F)(F)F)c2)cc1C#Cc1nn(C2CCC(O)CC2)c2ncnc(N)c12` (stereo not shown) has a remaining signal of 109% (cell-free assay; 10 µM).
For `CCc1ccccc1C(=O)Nc1n[nH]c2c(C)c(F)c(C3C(C#N)=C(C)N(C)C(C)=C3C#N)cc12`, the remaining binding was 100% (cell-free assay, competition with immobilised ligand; 1 µM).
For `COc1cc(/C=C/C(=O)CC(=O)/C=C/c2ccc(O)c(OC)c2)ccc1O`, the activity vs control was 25% (enzyme activity, inhibitor; 1 µM).
With `CS(=O)(=O)N1CCCC(NC(=O)[C@H](CCC2CCCCC2)NC(=O)c2ccc(CNc3ncnc4c3nnn4-c3ccccc3)cc2)C1` (stereo partly shown) the remaining binding was 84% (cell-free assay, competition with immobilised ligand; 0.1 µM).
The inhibition of `CCCS(=O)(=O)Nc1ccc(F)c(C(=O)c2c[nH]c3ncc(-c4ccc(Cl)cc4)cc23)c1F` is reported as less than 10% (enzyme activity, inhibitor; 1 µM).
